Results as given in ChEMBL document CHEMBL1126919, “Analyses of ligand binding in five endothiapepsin crystal complexes and their use in the design and evaluation of novel renin inhibitors” (J Med Chem, 1993).

Key:
Renin = target: T1, Renin (Homo sapiens, UniProt P00797); experiment: Inhibitory concentration of compound against renin human plasma; assay type: cell-free
T1 sequence (P00797 whole entry): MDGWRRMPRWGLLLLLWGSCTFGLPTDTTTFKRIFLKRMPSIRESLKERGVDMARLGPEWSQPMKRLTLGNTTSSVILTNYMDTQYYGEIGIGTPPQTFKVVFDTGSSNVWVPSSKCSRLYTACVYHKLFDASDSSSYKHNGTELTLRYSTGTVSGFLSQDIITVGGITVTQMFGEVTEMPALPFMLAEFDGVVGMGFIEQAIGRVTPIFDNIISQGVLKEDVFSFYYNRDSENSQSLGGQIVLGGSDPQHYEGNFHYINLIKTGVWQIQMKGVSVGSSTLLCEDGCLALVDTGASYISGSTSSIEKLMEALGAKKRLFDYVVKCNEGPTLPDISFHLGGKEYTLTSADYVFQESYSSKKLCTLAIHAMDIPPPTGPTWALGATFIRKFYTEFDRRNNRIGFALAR

Renin (Homo sapiens) [1] = target: T2, Renin (Homo sapiens) (UniProt P00797); experiment: Percent inhibition of compound against renin monkey plasma at 10e-6 M; assay type: cell-free; details: Cercopithecidae, target entry is the homologue from another species
T2 sequence (whole entry): T1 sequence (P00797 whole entry)
Outline: (§1)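 Renin activity in monkey plasma, with inhibition measured as angiotensin I generated, quantified by radioimmunoassay following Haber's method.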

[2] = Binding affinity of compound against endothiapepsin
Outline: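 Reactions at 37 °C in 0.1 M sodium formate pH 3.5 with 4% DMSO (inhibitor stocks in DMSO). Enzyme preincubated 3 min at 37 °C. Initial rates taken at six substrate levels (0.8Km–10Km), then at ≥3 substrate levels after preincubation with ≥2 inhibitor concentrations. Ki fitted by Marquardt analysis to competitive-inhibition equation.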

Renin (Homo sapiens) [3] = target: T2, Renin (Homo sapiens); experiment: Percent inhibition of compound against renin monkey plasma at 10E-6 M; assay type: cell-free; details: Cercopithecidae, target entry is the homologue from another species; outline: as §1
Renin (Homo sapiens) [4] = target: T2, Renin (Homo sapiens); experiment: Percent inhibition of compound against renin human plasma at 10 e-6 M; assay type: cell-free
Renin (Homo sapiens) [5] = target: T2, Renin (Homo sapiens); experiment: Percent inhibition of compound against renin monkey plasma at 10 e-6 M; details: Cercopithecidae, target entry is the homologue from another species

Compound | IC50 (Renin) [nM] | Ki [2] [nM] | further results
CCC(C)CNC(=O)CC(O)C(CC(C)C)NC(=O)C(CCCC/N=C(/S)NC)NC(=O)C(Cc1ccccc1)NS(=O)(=O)N(C)C (stereo unspecified) | 25 |  | 
CC(C)CC(O)C(O)C(CC1CCCCC1)NC(=O)c1cc(NC(=O)CSc2ccccc2)ccc1CO (stereo unspecified) |  |  | inhibition (Renin (Homo sapiens) [1]): 4.4%
CCSC(NC(=O)[C@H](Cc1ccccc1)NS(=O)(=O)N1CCOCC1)C(=O)N[C@@H](CC1CCCCC1)[C@@H](O)[C@@H](O)CC(C)C (stereo partly specified) |  | 6.5 | 
CC(C)CC(O)C(O)C(CC1CCCCC1)NC(=O)c1cccc(NC(=O)CSc2ccccc2)c1 (stereo unspecified) |  |  | inhibition (Renin (Homo sapiens) [3]): 12.6%
CC(C)CC(NC(=O)CC(O)C(CC1CCCCC1)NC(=O)CCC(O)C(Cc1ccccc1)NC(=O)OC(C)(C)C)C(=O)NCc1cccc(CN)c1 (stereo unspecified) | 22 | 16000 | 
CCC(C)CNC(=O)CP(=O)(O)C(CC(C)C)NC(=O)C(Cc1c[nH]cn1)NC(=O)C(Cc1ccccc1)NC(=O)OC(C)(C)C (stereo unspecified) |  | 110 | inhibition (Renin (Homo sapiens) [4]): 3.3%
CCC(C)CNC(=O)C(CC(C)C)CC(O)C(CC1CCCCC1)NC(=O)C(Cc1c[nH]cn1)NC(=O)C(Cc1cccc2ccccc12)Cc1cccc2ccccc12 (stereo unspecified) | 170 | 240 | 
COC(=O)C(C)(NC(=O)C(Cc1ccccc1)NS(=O)(=O)N1CCOCC1)C(=O)NC(CC1CCCCC1)C(O)C(O)CC(C)C (stereo unspecified) |  |  | inhibition (Renin (Homo sapiens) [5]): 4.4%
